The structures appear in SMILES notation.

The nature of experiment [1]: Inhibition of Plasmodium falciparum falcipain-3 expressed in Escherichia coli. The method in brief:
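Refolded recombinant enzyme from E. coli, 2 nM, in 100 mM sodium acetate pH 5.5 with 500 μM CHAPS and 10 mM DTT, DMSO up to 1%. H-D-Val-Leu-Arg-AFC at 150 μM final. Reaction started by enzyme addition; fluorescence monitored 1 h at room temperature. IC50 derived from percent activity plotted against inhibitor concentration.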

Experiment [2] is described as follows: Inhibition of Plasmodium falciparum falcipain-2 expressed in Escherichia coli. A digest of the protocol: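 Recombinant E. coli-expressed, refolded enzyme at 0.25 nM in 100 mM sodium acetate pH 5.5, 500 μM CHAPS, 10 mM DTT, DMSO ≤1%. Substrate H-D-Val-Leu-Arg-AFC at 30 μM final. Inhibitor dilutions mixed with substrate, enzyme added last; fluorescence followed 1 h at room temperature. IC50 from percent activity versus concentration.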

Usually IC50 stands for the concentration at which inhibition is half-maximal. Higher therefore signals weaker potency. Regarding `CC(C)(C)OC(=O)NN(CCC1CCCCC1)c1nc(C#N)ncc1Br`, the 50% inhibitory concentration (IC50) worked out at 860 nM in experiment [1] and 257 nM in experiment [2].
The matching figures for `CC(C)(C)OC(=O)NN(Cc1ccoc1)c1nc(C#N)ncc1Br`: 183 nM and 60 nM.
The matching figures for `CC(C)(C)OC(=O)NN(CC1CCOCC1)c1nc(C#N)ncc1Br`: 85 nM and 8 nM.
The matching figures for `CC(C)CN(NC(=O)c1nccc2ccccc12)c1nc(C#N)ncc1Cl`: 197 nM and 7 nM.
Consider `COc1ccc2oc(C(=O)NN(CC(C)C)c3nc(C#N)ncc3Br)cc2c1`, for which the IC50 amounted to 1240 nM in experiment [1] and 183 nM in experiment [2].
The matching figures for `CC(C)(C)OC(=O)NN(CC1CCCC1)c1nc(C#N)ncc1Br`: 10 nM and 1 nM.
Regarding `CC(C)CN(NC(=O)c1nc2ccccc2s1)c1nc(C#N)ncc1Cl`, the concentration for half-maximal inhibition (IC50) in experiment [1] worked out at 112 nM; in experiment [2] it was 2 nM.
With `CC(C)CN(NC(=O)c1cccc(-c2cncnc2)c1)c1nc(C#N)ncc1Br`, the values for the 50% inhibitory concentration (IC50) in experiment [1] and in experiment [2] were 12 nM and less than 0.5 nM, respectively.
For `CC(C)(C)OC(=O)NN(c1nc(C#N)ncc1Br)C1CCN(C(=O)OC(C)(C)C)CC1`, the IC50 came out at 135 nM in experiment [1] and 26 nM in experiment [2].
The matching figures for `CC(C)(C)OC(=O)NN(c1nc(C#N)ncc1Br)C1CCC1`: 297 nM and 13 nM.
With `Cc1c(C(=O)NN(CC(C)C)c2nc(C#N)ncc2Br)oc2cccnc12`, the IC50 in experiment [1] was found to be 73 nM; in experiment [2], 2 nM.
On to `CC(C)CN(NC(=O)OC(C)(C)C)c1nc(C#N)ncc1C(F)(F)F`, for which the IC50 in experiment [1] was determined as 66 nM; in experiment [2] it was 3 nM.
Consider `CC(C)CN(NC(=O)c1cc2ccccc2[nH]1)c1nc(C#N)ncc1Br`, for which the concentration for half-maximal inhibition (IC50) was 641 nM in experiment [1] and 15 nM in experiment [2].
`CC(C)CN(NC(=O)c1cccc(Oc2ccccc2)c1)c1nc(C#N)ncc1Br`: the concentration for half-maximal inhibition (IC50) in experiment [1] is 116 nM; in experiment [2], 4 nM.
In the case of `CC(C)CN(NC(=O)c1ccc(Oc2ccccc2)cc1)c1nc(C#N)ncc1Br`, the results for the half-maximal inhibitory concentration (IC50) in experiment [1] and in experiment [2] were 896 nM and 8 nM, respectively.
The matching figures for `Cc1ccc2sc(C(=O)NN(CC(C)C)c3nc(C#N)ncc3Br)cc2c1`: 748 nM and 6 nM.
Take `CC(C)CN(NC(=O)C1(c2ccc(Cl)cc2)CCCCC1)c1nc(C#N)ncc1Br`: the 50% inhibitory concentration (IC50) was 1650 nM in experiment [1] and 40 nM in experiment [2].
The matching figures for `CC(C)CN(NC(=O)OC(C)(C)C)c1nc(C#N)ncc1Br`: 92 nM and 3 nM.
The matching figures for `CC(C)CN(NC(=O)c1cc(-c2cccs2)on1)c1nc(C#N)ncc1Br`: 218 nM and 4 nM.
As for `CC(C)CN(NC(=O)Cc1c(F)cccc1F)c1nc(C#N)ncc1Br`, the figures for the IC50 in experiment [1] and in experiment [2] were 8 nM and 0.5 nM, respectively.
The matching figures for `CC(C)(C)OC(=O)NN(CCc1ccccc1)c1nc(C#N)ncc1Br`: 557 nM and 93 nM.
As for `CC(C)CN(NC(=O)c1cccc2c1C(=O)c1ccccc1-2)c1nc(C#N)ncc1Br`, the IC50 in experiment [1] was found to be 831 nM; in experiment [2], 25 nM.
On to `COc1ccc(C(C)(C)C(=O)NN(CC(C)C)c2nc(C#N)ncc2Br)cc1`, for which the results for the 50% inhibitory concentration (IC50) in experiment [1] and in experiment [2] were 34 nM and 6 nM, respectively.
For the compound `CC1OCCC1N(NC(=O)OC(C)(C)C)c1nc(C#N)ncc1Br` (stereo not given), the IC50 in experiment [1] was 98 nM; in experiment [2] it was 7 nM.
On to `CC(C)CN(NC(=O)c1ccc(-n2ccc(C(F)(F)F)n2)cc1)c1nc(C#N)ncc1Cl`, for which the IC50 in experiment [1] was 144 nM; in experiment [2], 2 nM.
Regarding `CC(C)CN(NC(=O)c1cnc2ccccc2c1)c1nc(C#N)ncc1Cl`, the half-maximal inhibitory concentration (IC50) in experiment [1] was 126 nM; in experiment [2], 1 nM.
The matching figures for `CC(C)CN(NC(=O)c1ccc(-c2ccc(Cl)cc2)o1)c1nc(C#N)ncc1Br`: 351 nM and 20 nM.
For the compound `CC(C)(C)OC(=O)NN(CC1CC=CC1)c1nc(C#N)ncc1Br`, the concentration for half-maximal inhibition (IC50) is 35 nM in experiment [1] and 2 nM in experiment [2].
As to `Cc1nc(-c2ccc(C(=O)NN(CC(C)C)c3nc(C#N)ncc3Br)cc2)cs1`, the 50% inhibitory concentration (IC50) amounted to 164 nM in experiment [1] and 0.8 nM in experiment [2].
On to `CC(C)(C)OC(=O)NN(c1nc(C#N)ncc1Br)C1CCOCC1`, for which the half-maximal inhibitory concentration (IC50) in experiment [1] was found to be 28 nM; in experiment [2], 2 nM.
In the case of `CC(C)(C)OC(=O)NN(c1nc(C#N)ncc1Br)C1CC=CC1`, the results for the concentration for half-maximal inhibition (IC50) in experiment [1] and in experiment [2] were 21 nM and 2 nM, respectively.
As for `Cc1nc(-c2ccc(C(F)(F)F)cc2)sc1C(=O)NN(CC(C)C)c1nc(C#N)ncc1Cl`, the IC50 in experiment [1] was found to be 1540 nM; in experiment [2] it was 12 nM.
Turning to `CC(C)CN(NC(=O)c1cnc(-c2ccc3c(c2)CCO3)s1)c1nc(C#N)ncc1Cl`, the figures for the 50% inhibitory concentration (IC50) in experiment [1] and in experiment [2] were 198 nM and 2 nM, respectively.
For `CC(C)(C)OC(=O)NN(c1nc(C#N)ncc1Br)C1CCCCC1`, the IC50 was 8 nM in experiment [1] and 1 nM in experiment [2].
As to `CC(C)CN(NC(=O)c1ccc2nccnc2c1)c1nc(C#N)ncc1Br`, the IC50 in experiment [1] came out at 1440 nM; in experiment [2], 66 nM.
In the case of `CC(C)(C)OC(=O)NN(c1nc(C#N)ncc1Br)C1CCCC1`, the half-maximal inhibitory concentration (IC50) in experiment [1] was 56 nM; in experiment [2] it was 9 nM.
`CC(C)CN(NC(=O)c1ccc(-n2cncn2)cc1)c1nc(C#N)ncc1Br`: the results for the IC50 in experiment [1] and in experiment [2] were 52 nM and 3 nM, respectively.
In the case of `CC(C)(C)OC(=O)NN(CCC1C=CCC1)c1nc(C#N)ncc1Br` (stereo not given), the results for the IC50 in experiment [1] and in experiment [2] were 311 nM and 12 nM, respectively.
The matching figures for `COc1nc(C#N)nc(N(CC(C)C)NC(=O)OC(C)(C)C)n1`: 204 nM and 12 nM.
Consider `Cc1c(C(=O)NN(CC(C)C)c2nc(C#N)ncc2Br)noc1-c1ccccc1`, for which the values for the IC50 in experiment [1] and in experiment [2] were 71 nM and 20 nM, respectively.
The matching figures for `C[C@@H]1CCC[C@H]1N(NC(=O)OC(C)(C)C)c1nc(C#N)ncc1Br` (relative stereo): 6 nM and 3 nM.
The matching figures for `Cc1nc(-c2ccccc2)sc1C(=O)NN(CC(C)C)c1nc(C#N)ncc1Br`: 999 nM and 406 nM.
With `COc1cccc2cc(C(=O)NN(CC(C)C)c3nc(C#N)ncc3Br)oc12`, the half-maximal inhibitory concentration (IC50) was found to be 399 nM in experiment [1] and 46 nM in experiment [2].
Turning to `CC(C)(C)OC(=O)NN(c1nc(C#N)ncc1Br)C1CCCC1(C)C` (stereo not given), the figures for the IC50 in experiment [1] and in experiment [2] were 447 nM and 34 nM, respectively.
The matching figures for `CC(C)CN(NC(=O)c1ccccc1Oc1ccccc1)c1nc(C#N)ncc1Br`: 66 nM and 5 nM.
For the compound `CC(C)CN(NC(=O)c1cc(-c2ccccc2)no1)c1nc(C#N)ncc1Cl`, the half-maximal inhibitory concentration (IC50) in experiment [1] came out at 120 nM; in experiment [2] it was 2 nM.
As to `Cc1oc(-c2ccccc2)cc1C(=O)NN(CC(C)C)c1nc(C#N)ncc1Br`, the IC50 in experiment [1] was found to be 837 nM; in experiment [2], 25 nM.
The matching figures for `CC(C)CN(NC(=O)c1cc2ccccc2s1)c1nc(C#N)ncc1Br`: 365 nM and 241 nM.
The matching figures for `CC(C)CN(NC(=O)c1csc(-c2ccccc2)n1)c1nc(C#N)ncc1Br`: 130 nM and 3 nM.
On to `CC(C)CN(NC(=O)c1ncoc1-c1ccccc1)c1nc(C#N)ncc1Br`, for which the concentration for half-maximal inhibition (IC50) in experiment [1] came to 94 nM; in experiment [2], 14 nM.
